Laboratory results published in ChEMBL document CHEMBL3992565, “Discovery of [1,2,3]Triazolo[4,5-d]pyrimidine Derivatives as Novel LSD1 Inhibitors” (ACS Med Chem Lett, 2017).
Active and inactive are the calls of the source. The rule behind the calls is not given here.

What was measured:
MGC-803 [1] = experiment: Antimigratory activity against human MGC803 cells assessed as accumulation of E-cadherin at 0.5 to 2 uM after 24 hrs by Western blot method; format: functional, cell-based
How it was run: (§1)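 MGC-803 cells were exposed for 24 h to three low concentrations. E-cadherin (epithelial marker) and N-cadherin (mesenchymal marker) were then probed by Western blot. Data are mean ± SD from at least three experiments.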

MAO-A [2] = target: T1, MAO-A (Homo sapiens, UniProt P21397); experiment: Inhibition of MAO-A (unknown origin) at 10 uM using luciferin-derived luminogenic substrate by MAO-Glo assay relative to control; conditions: MAO-A enzyme (unknown origin), probe luciferin-derived luminogenic substrate
T1 sequence (P21397 whole entry): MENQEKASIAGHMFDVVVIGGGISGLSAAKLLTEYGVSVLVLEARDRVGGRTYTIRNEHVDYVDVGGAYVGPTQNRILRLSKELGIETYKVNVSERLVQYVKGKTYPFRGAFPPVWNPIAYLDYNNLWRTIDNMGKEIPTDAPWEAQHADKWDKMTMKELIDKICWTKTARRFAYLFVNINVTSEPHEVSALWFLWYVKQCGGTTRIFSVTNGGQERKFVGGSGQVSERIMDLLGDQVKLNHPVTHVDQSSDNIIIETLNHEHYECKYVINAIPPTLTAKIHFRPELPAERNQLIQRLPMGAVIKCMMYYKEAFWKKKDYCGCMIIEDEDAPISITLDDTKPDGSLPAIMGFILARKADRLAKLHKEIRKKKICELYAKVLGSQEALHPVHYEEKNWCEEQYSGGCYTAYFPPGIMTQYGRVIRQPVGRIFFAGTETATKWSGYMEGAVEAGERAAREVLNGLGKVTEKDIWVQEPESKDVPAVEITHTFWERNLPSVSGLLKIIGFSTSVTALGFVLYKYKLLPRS

MGC-803 [3] = experiment: Effect on LSD1 expression in human MGC803 cells up to 4 uM after 5 days by DAPI staining based immunofluorescence assay; format: cell-based; conditions: mgc-803, 120 h
How it was run: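 MGC-803 cells were seeded in 96-well plates and treated for 5 days at the indicated concentrations. LSD1 was stained by immunofluorescence, with DAPI used for cell counting. Each well was scored over 12 fields by high content analysis. Data are mean ± SD from at least three experiments.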

Homo sapiens [4] = organism: Homo sapiens; experiment: Activity at histone demethylase in human MGC803 cells assessed as effect on H3K4me3 level up to 4 uM after 5 days by Western blot method; format: cell-based
How it was run: (§2)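 MGC-803 gastric cancer cells, which overexpress LSD1, were treated at the indicated concentrations. Several histone methylation marks were then probed by Western blot. Each experiment was run independently at least three times.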

Homo sapiens [5] = organism: Homo sapiens; experiment: Activity at histone lysine methyltransferase in human MGC803 cells assessed as effect on H3K9me1 level up to 4 uM after 5 days by Western blot method; format: cell-based; how it was run: as §2
Homo sapiens [6] = organism: Homo sapiens; experiment: Activity at histone demethylase in human MGC803 cells assessed as effect on H3K9me2 level up to 4 uM after 5 days by Western blot method; format: cell-based; how it was run: as §2
MAO-A [7] = target: T1, MAO-A; experiment: Inhibition of MAO-A (unknown origin) at 1 uM using luciferin-derived luminogenic substrate by MAO-Glo assay relative to control; conditions: MAO-A enzyme (unknown origin), probe luciferin-derived luminogenic substrate
Homo sapiens [8] = organism: Homo sapiens; experiment: Activity at histone lysine methyltransferase in human MGC803 cells assessed as effect on H3K4me3 level up to 4 uM after 5 days by Western blot method; format: cell-based; how it was run: as §2
MGC-803 [9] = experiment: Antimigratory activity against human MGC803 cells assessed as decrease in N-cadherin level at 0.5 to 2 uM after 24 hrs by Western blot method; format: functional, cell-based; how it was run: as §1
MAO-B [10] = target: T2, MAO-B (Homo sapiens, UniProt P27338); experiment: Inhibition of MAO-B (unknown origin) at 1 uM using luciferin-derived luminogenic substrate by MAO-Glo assay relative to control; conditions: MAO-B enzyme (unknown origin), probe luciferin-derived luminogenic substrate
T2 sequence (P27338 whole entry): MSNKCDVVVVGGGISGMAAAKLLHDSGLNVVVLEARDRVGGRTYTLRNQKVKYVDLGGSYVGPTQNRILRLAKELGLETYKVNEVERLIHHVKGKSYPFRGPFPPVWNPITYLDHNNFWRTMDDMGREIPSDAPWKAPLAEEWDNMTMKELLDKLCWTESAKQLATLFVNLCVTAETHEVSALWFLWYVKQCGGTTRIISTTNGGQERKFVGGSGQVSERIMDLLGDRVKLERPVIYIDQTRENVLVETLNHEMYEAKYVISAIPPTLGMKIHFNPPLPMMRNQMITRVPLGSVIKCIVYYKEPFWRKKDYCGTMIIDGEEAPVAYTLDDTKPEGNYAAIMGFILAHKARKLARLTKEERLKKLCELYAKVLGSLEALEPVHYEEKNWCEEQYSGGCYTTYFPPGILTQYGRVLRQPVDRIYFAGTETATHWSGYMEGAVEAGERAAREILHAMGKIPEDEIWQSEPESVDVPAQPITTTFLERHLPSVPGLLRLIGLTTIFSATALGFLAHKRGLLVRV

MGC-803 [11] = experiment: Antimigratory activity against human MGC803 cells at lower concentration after 24 hrs by Hoechst 33258 staining based transwell assay; format: functional, cell-based
How it was run: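 Migration was measured by transwell assay read by high content analysis. MGC-803 cells were treated for 24 h at three low concentrations. Data are mean ± SD from at least three independent experiments, with significance at p < 0.01.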

MGC-803 [12] = experiment: Antiproliferative activity against human MGC803 cells after 5 days by MTT assay; conditions: MGC-803, 120 h
MAO-B [13] = target: T2, MAO-B; experiment: Inhibition of MAO-B (unknown origin) at 10 uM using luciferin-derived luminogenic substrate by MAO-Glo assay relative to control; conditions: MAO-B enzyme (unknown origin), probe luciferin-derived luminogenic substrate
Homo sapiens [14] = organism: Homo sapiens; experiment: Activity at histone demethylase in human MGC803 cells assessed as effect on H3K9me1 level up to 4 uM after 5 days by Western blot method; format: cell-based; how it was run: as §2
Homo sapiens [15] = organism: Homo sapiens; experiment: Activity at histone lysine methyltransferase in human MGC803 cells assessed as effect on H3K9me2 level up to 4 uM after 5 days by Western blot method; format: cell-based; how it was run: as §2
[16] = target: T3, Lysine-specific histone demethylase 1A (Homo sapiens, UniProt O60341); experiment: Inhibition of full length recombinant LSD1 (unknown origin) expressed in Escherichia coli […] using H3K4me2 as substrate by fluorescence assay
[17] = target: T3, Lysine-specific histone demethylase 1A; conditions: 600 uM

inhibition at 10 µM (MAO-A [2]) [%] | inhibition at 1 µM (MAO-A [7]) [%] | inhibition at 1 µM (MAO-B [10]) [%] | IC50 (MGC-803 [12]) [µM] | inhibition at 10 µM (MAO-B [13]) [%] | IC50 [16] [µM] | inhibition [17] | Structure (SMILES) | Activity (MGC-803 [1]) | Activity (MGC-803 [3]) | Activity (Homo sapiens [4]) | Activity (Homo sapiens [5]) | Activity (Homo sapiens [6]) | Activity (Homo sapiens [8]) | Activity (MGC-803 [9]) | Activity (MGC-803 [11]) | Activity (Homo sapiens [14]) | Activity (Homo sapiens [15])
59 | 34 | 11 | 7.64 | 39 |  |  | c1ccc(CSc2nc(Sc3ccccn3)c3nnn(Cc4ccccc4)c3n2)cc1 | Active | Non-Toxic | inactive | inactive | inactive | inactive | Active | Active | inactive | inactive
 |  |  | > 125 |  | 0.041 | inactive | O=C(O)c1ccc(CN2CCC(CN[C@@H]3C[C@H]3c3ccccc3)CC2)cc1 [GSK2879552] |  |  |  |  |  |  |  |  |  | 
